Results as given in ChEMBL document CHEMBL2086239, “Synthesis and biological evaluation of combretastatin-amidobenzothiazole conjugates as potential anticancer agents” (Eur J Med Chem, 2012).
Activity calls are given as the source filed them. The calls are words filed in the database; no cut-off is given here.

Columns and labels:
[1] = test system: SK-MEL-5; experiment: Growth inhibition of human SK-MEL-5 cells after 48 hrs by SRB assay; type: functional; details: SK-MEL-5, 48 h
Method in brief: (§1)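 NCI 60-cell-line panel, five-dose testing after preliminary screen; sulforhodamine B protein assay in DMEM with 10% FBS, 37 °C, 5% CO2, 100% humidity. Cells seeded and incubated 24 h before compound addition, then exposed 48 h. Absorbance read at 560 nm; growth percentage relative to control wells; GI50 taken as concentration giving 50% growth inhibition.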

[2] = test system: ACHN; experiment: Growth inhibition of human ACHN cells after 48 hrs by SRB assay; type: functional
Method in brief: (§2)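 NCI 60-cell-line screen: after preliminary screening, tested at five dose concentrations on 59 human tumour lines covering leukemia, lung, colon, CNS, melanoma, ovarian, renal, prostate and breast.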

[3] = test system: U-251; experiment: Growth inhibition of human U251cells after 48 hrs by SRB assay; type: functional; details: U-251, 48 h; method in brief: as §1
[4] = test system: CCRF-CEM; experiment: Growth inhibition of human CCRF-CEM cells after 48 hrs by SRB assay; type: functional; method in brief: as §2
[5] = test system: NCI-H23; experiment: Growth inhibition of human NCI-H23 cells after 48 hrs by SRB assay; type: functional; details: NCI-H23, 48 h; method in brief: as §2
[6] = test system: PC-3; experiment: Growth inhibition of human PC3 cells after 48 hrs by SRB assay; type: functional; details: PC-3, 48 h; method in brief: as §2
[7] = test system: DU-145; experiment: Growth inhibition of human DU145 cells after 48 hrs by SRB assay; type: functional; details: DU-145, 48 h; method in brief: as §2
[8] = test system: HCC 2998; experiment: Growth inhibition of human HCC2998 cells after 48 hrs by SRB assay; type: functional; method in brief: as §2
[9] = test system: HCT-116; experiment: Growth inhibition of human HCT116 cells after 48 hrs by SRB assay; type: functional; details: HCT-116, 48 h; method in brief: as §2
[10] = test system: MDA-MB-468; experiment: Growth inhibition of human MDA-MB-468 cells after 48 hrs by SRB assay; type: functional; method in brief: as §2
[11] = test system: A549; experiment: Cytotoxicity against human A549 cells assessed as inhibition of cell growth at 10 uM after 48 hrs by SRB assay relative to control; type: functional; details: for inhibition of growth at 10 µM: A549, 48 h, read-out: GI
Method in brief: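 SRB protein assay in DMEM with 10% FBS at 37 °C, 5% CO2, 100% relative humidity. Cells seeded in 96-well plates, incubated 24 h, then exposed to drug at 10 µM for 48 h and processed per standard protocol. Absorbance read at 560 nm; growth percentage calculated for test wells relative to control wells.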

[12] = test system: MCF7; experiment: Growth inhibition of human MCF7 cells after 48 hrs by SRB assay; type: functional; details: MCF7, 48 h; method in brief: as §2
[13] = test system: LOX IMVI; experiment: Growth inhibition of human LOXIMVI cells after 48 hrs by SRB assay; type: functional; method in brief: as §2
[14] = test system: KM12; experiment: Growth inhibition of human KM12 cells after 48 hrs by SRB assay; type: functional; details: KM12, 48 h; method in brief: as §2
[15] = test system: HCT-15; experiment: Growth inhibition of human HCT15 cells after 48 hrs by SRB assay; type: functional; details: HCT-15, 48 h; method in brief: as §2
[16] = test system: EKVX; experiment: Growth inhibition of human EKVX cells after 48 hrs by SRB assay; type: functional; method in brief: as §2
[17] = test system: MDA-MB-231; experiment: Growth inhibition of human MDA-MB-231 cells after 48 hrs by SRB assay; type: functional; details: MDA-MB-231, 48 h; method in brief: as §2
[18] = test system: SK-OV-3; experiment: Growth inhibition of human SKOV3 cells after 48 hrs by SRB assay; type: functional; details: SK-OV-3, 48 h; method in brief: as §1
[19] = test system: NCI-H460; experiment: Growth inhibition of human NCI-H460 cells after 48 hrs by SRB assay; type: functional; details: NCI-H460, 48 h; method in brief: as §2
[20] = test system: CAKI-1; experiment: Growth inhibition of human Caki1 cells after 48 hrs by SRB assay; type: functional; details: CAKI-1, 48 h; method in brief: as §2
[21] = test system: IGROV-1; experiment: Growth inhibition of human IGROV1 cells after 48 hrs by SRB assay; type: functional; details: IGROV-1, 48 h; method in brief: as §2
[22] = test system: OVCAR-4; experiment: Growth inhibition of human OVCAR4 cells after 48 hrs by SRB assay; type: functional; details: OVCAR-4, 48 h; method in brief: as §2
[23] = test system: A498; experiment: Growth inhibition of human A498 cells after 48 hrs by SRB assay; type: functional; details: A498, 48 h; method in brief: as §2
[24] = test system: MCF7; experiment: Cell cycle arrest in human MCF7 cells assessed as accumulation at G2/M phase at 4 uM after 24 hrs by FACS analysis (reference value: 34.88%); type: functional
[25] = test system: UO-31; experiment: Growth inhibition of human UO31 cells after 48 hrs by SRB assay; type: functional; details: UO-31, 48 h; method in brief: as §1
[26] = test system: BT-549; experiment: Growth inhibition of human BT549 cells after 48 hrs by SRB assay; type: functional; details: BT-549, 48 h; method in brief: as §2
[27] = test system: RPMI-8226; experiment: Growth inhibition of human RPMI8226 cells after 48 hrs by SRB assay; type: functional; details: RPMI-8226, 48 h; method in brief: as §2
[28] = test system: K562; experiment: Growth inhibition of human K562 cells after 48 hrs by SRB assay; type: functional; details: K562, 48 h; method in brief: as §2
[29] = test system: MCF7; experiment: Cytotoxicity against human MCF7 cells at 4 uM after 24 hrs by MTT assay; type: functional, cell-based
Method in brief: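 MCF-7 cells grown in DMEM with 10% fetal calf serum, penicillin and streptomycin at 37 °C, 5% CO2. Seeded at 10,000 cells/well, incubated overnight, then treated 24 h at 4 µM. Medium replaced with fresh medium plus MTT dye, incubated 2 h at 37 °C. Absorbance read at 570 nm; O.D. taken as viability versus untreated control.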

[30] = Inhibition of tubulin polymerization after 30 mins to 1 hr by spectrophotometry
Method in brief: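 This was a kit-based tubulin polymerization assay. Kit tubulin in G-PEM buffer was incubated with compounds, and polymerization was followed as optical density at 340 nm for 30 min to 1 h. Inhibition was read as a decrease in OD. Nocodazole and paclitaxel were run as reference destabilizer and stabilizer.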

Row | Structure (SMILES) | GI50 [1] [µM] | GI50 [2] [µM] | GI50 [3] [µM] | GI50 [4] [µM] | GI50 [5] [µM] | GI50 [6] [µM] | GI50 [7] [µM] | GI50 [9] [µM] | GI50 [12] [µM] | GI50 [13] [µM] | GI50 [14] [µM] | GI50 [15] [µM] | GI50 [16] [µM] | GI50 [17] [µM] | GI50 [18] [µM] | GI50 [19] [µM] | GI50 [20] [µM] | GI50 [21] [µM] | GI50 [22] [µM] | GI50 [23] [µM] | further results
1 | COc1ccc(/C=C\c2cc(OC)c(OC)c(OC)c2)cc1OCC(=O)Nc1nc2ccc(C(F)(F)F)cc2s1 | 2.84 | 4.82 | 3.67 | 4.27 | 3.9 | 4.32 | 2.51 | 3.29 | 3.16 | 4.01 | 3.14 | 3.24 | 6.25 | 3.38 | 3.29 | 3.55 | 3.1 | 4.48 | 4.66 | 2.81 | GI50 ([8]; HCC 2998, 48 h): 4.23 µM; GI50 ([10]; MDA-MB-468, 48 h): 2.16 µM; inhibition of growth at 10 µM [11]: 30%; Activity [24]: 37.02%; GI50 [25]: 3.59 µM; GI50 [26]: 5.23 µM; GI50 [27]: 5.48 µM; GI50 [28]: 3.3 µM
2 | COc1ccc(/C=C\c2cc(OC)c(OC)c(OC)c2)cc1OCC(=O)Nc1nc2ccc(F)cc2s1 | 1.76 | 3.33 | 4.33 | 3.7 | 4.26 | 6.74 | 8.97 | 4.48 | 2.3 | 3.23 | 4.78 | 8.19 | 5.72 | 9.34 | 8 | 4.36 | 2.78 | 4.17 | 7.3 | 6.25 | GI50 [8]: inactive; GI50 ([10]; MDA-MB-468, 48 h): 3.68 µM; inhibition of growth at 10 µM [11]: 44%; Activity [29]: Active; Activity [24]: 42.08%; GI50 [25]: 2.56 µM; GI50 [26]: 16.7 µM; GI50 [27]: 6.36 µM; GI50 [28]: 3.62 µM
3 | COc1ccc(/C=C\c2cc(OC)c(OC)c(OC)c2)cc1OCC(=O)Nc1nc2ccc(OC(F)(F)F)cc2s1 | 3.26 | 8.31 | 3.37 | 4.12 | 4.39 | 5.12 | 4.11 | 3.92 | 2.89 | 4.77 | 4.48 | 3.23 | 7.89 | 5.16 | 8.42 | 4.11 | 4.6 | 5.64 | 5.34 | 3.61 | GI50 ([8]; HCC 2998, 48 h): 17.1 µM; GI50 ([10]; MDA-MB-468, 48 h): 2.3 µM; inhibition of growth at 10 µM [11]: 40%; Activity [24]: 33.45%; GI50 [25]: 4.37 µM; GI50 [26]: 10.5 µM; GI50 [27]: 5.83 µM; GI50 [28]: 3.43 µM
4 | COc1ccc(/C=C\c2cc(OC)c(OC)c(OC)c2)cc1O [COMBRETASTATIN A4] | 0.003 | 0.006 | 0.007 | 0.002 | 0.003 | 0.001 | 0.001 | 0.003 | 0.005 | 0.003 | 0.005 | 0.003 | 0.079 | 0.001 | 0.063 | 0.007 | 0.025 | 0.015 | 0.015 | 0.006 | GI50 ([8]; HCC 2998, 48 h): 0.063 µM; GI50 [10]: inactive; inhibition of growth at 10 µM [11]: 55%; Activity [24]: 61.23%; GI50 [25]: 0.019 µM; GI50 [26]: 10 µM; GI50 [27]: 0.003 µM; inhibition [30]: Active; GI50 [28]: 0.002 µM
5 | COc1ccc(/C=C\c2cc(OC)c(OC)c(OC)c2)cc1OCC(=O)Nc1ccc2nc(C)sc2c1 | 1.97 | 3.12 | 3.59 | 3.41 | 2.53 | 2.8 | 3.81 | 3.57 | 0.74 | 2.64 | 3.79 | 2.8 | 4.05 | 5.45 | 5.27 | 3.36 | 2.19 | 3.72 | 2.64 | 4.18 | GI50 ([8]; HCC 2998, 48 h): 6.9 µM; GI50 ([10]; MDA-MB-468, 48 h): 2.39 µM; growth inhibition (GI) [11]: inactive; Activity [24]: 37.09%; GI50 [25]: 2.41 µM; GI50 [26]: 3.05 µM; GI50 [27]: 1.98 µM; GI50 [28]: 2.19 µM
6 | COc1ccc2nc(NC(=O)COc3cc(/C=C\c4cc(OC)c(OC)c(OC)c4)ccc3OC)sc2c1 | 2.68 | 7.77 | 4 | 3.87 | 3.91 | 4.45 | 2.04 | 3.7 | 2.88 | 4.17 | 3.12 | 2.89 | 5.11 | 5.4 | 4.69 | 3.73 | 3.2 | 7 | 5.31 | 3.5 | GI50 ([8]; HCC 2998, 48 h): 7.34 µM; GI50 ([10]; MDA-MB-468, 48 h): 2.29 µM; inhibition of growth at 10 µM [11]: 45%; Activity [24]: 30.07%; GI50 [25]: 4.31 µM; GI50 [26]: 21.2 µM; GI50 [27]: 5.43 µM; GI50 [28]: 3.6 µM
